Assay [1] has as its system Escherichia coli. The assay is described as follows: Antimicrobial activity against Escherichia coli isolate AMG1 24 hrs biofilms after 24 hrs relative to control. The class given is functional. Put shortly:
(§1)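 Microtiter plate biofilms grown 24 h, then exposed 24 h to a range of norfloxacin concentrations. Survival counted as CFU and expressed as percent of 10^8 CFU/ml for each strain.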

The subject of assay [2] is Escherichia coli. The experiment in a line: Antimicrobial activity against Escherichia coli isolate AMG1 24 hrs biofilms at 350 ug/ml after 1 hr by microtiter plate count method. Type of assay: functional. Put shortly:
(§2)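 Biofilms were grown 24 h in microtiter plate wells and exposed to penicillin G at 350 μg/ml for 1 h. Viability was counted by CFU plating and compared with untreated control biofilms grown identically. Values are averages of at least three independent determinations ±1 standard deviation. Strain differences were tested by two-tailed Student's t test.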

Assay [3] relates to Escherichia coli. The assay is described as follows: Antimicrobial activity against wild type Escherichia coli K-12 flow cell-generated 24 hrs biofilms at 350 ug/ml after 1 hr using BacLight staining by CSLM. The class given is functional. Put shortly:
(§3)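 Penicillin G 350 μg/ml was given in flowing medium for 1 h, with controls kept on antibiotic-free flow. LIVE/DEAD BacLight was stopped in place for 5 min and then rinsed. CSLM green/(red+green) integrated intensity, thresholded, gave percent survival versus untreated controls.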

In assay [4] the test system is Escherichia coli. The assay is described as follows: Antimicrobial activity against kanamycin-resistant Escherichia coli U6 deltayhcQ mutant 24 hrs biofilms at 350 ug/ml after 1 hr by microtiter plate count method. Type of assay: functional. Put shortly:
(§4)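 Biofilms grown 24 h in microtiter plate wells, then exposed to penicillin G at 350 μg/ml for 1 h. Viability by plate count (CFU) against untreated controls. At least three independent determinations, mean ±1 SD. Strain differences tested by Student's two-tailed t test.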

Assay [5] relates to Escherichia coli. The experiment in a line: Antimicrobial activity against kanamycin-resistant Escherichia coli K-12 M1 W3110 deltarapA mutant 24 hrs biolflim at 350 ug/ml after 1 hr by microtiter plate count method. Type of assay: functional, organism-based. Put shortly:
as §4

For assay [6], the system named is Escherichia coli. The assay is described as follows: Antimicrobial activity against tetracycline-resistant Escherichia coli U1 rapA mutant nylon membrane cultivated 24 hrs biofilms at 350 ug/ml after 1 hr. Type of assay: functional. Put shortly:
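Nylon membranes (1×1 cm) in LB inoculated at OD600 0.1 and grown 24 h at 37°C. Medium replaced with LB ± penicillin G 350 μg/ml for 1 h. Membranes rinsed and vortexed 2 min in M9 salts, then diluted and plated in quadruplicate on LB agar for CFU.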

Assay [7] has as its system Escherichia coli. The experiment in a line: Antimicrobial activity against tetracycline-resistant Escherichia coli U1 rapA mutant 24 hrs biofilms assessed as viability at 350 ug/ml after 1 hr by microtiter plate count method. The class given is functional. Put shortly: as §4
The subject of assay [8] is Escherichia coli. The assay is described as follows: Antimicrobial activity against kanamycin-resistant Escherichia coli K-12 M1 W3110 deltarapA mutant flow cell-generated 24 hrs biofilms at 350 ug/ml after 1 hr using BacLight staining by CSLM. The class given is functional. Put shortly: (§5)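 Biofilms grown 24 h in Plexiglas flow cells on M9-Casamino Acid medium under flow. Penicillin G 350 μg/ml in flowing medium for 1 h; controls kept on medium alone. LIVE/DEAD BacLight (Syto9/propidium iodide) injected, flow halted 5 min, then rinsed. CSLM images thresholded. Survival taken as green/(red+green) fluorescence relative to untreated controls.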

Assay [9] has as its system Escherichia coli. The experiment in a line: Antimicrobial activity against wild type Escherichia coli isolate AMG1 grown as planktonic cells after 24 hrs by spectrophotometric method. Type of assay: functional. Conditions: AMG1, 24 h. Put shortly:
(§6)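 Wells with 100 and 200 μl LB inoculated to OD600 0.06 and grown 24 h at 37°C without shaking. Medium then replaced with LB containing penicillin G (0–250 μg/ml) for 24 h, and growth read by OD. MIC for planktonic cells and MICadh for biofilm taken as the concentration giving 50% growth reduction versus unexposed control. Biofilm contribution derived from the 100/200 μl OD relation.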

Assay [10] deals with Escherichia coli. The experiment in a line: Antimicrobial activity against wild type Escherichia coli isolate AMG1 grown as biofilms after 24 hrs by spectrophotometric method. As to conditions: AMG1, 24 h. Type of assay: functional. Put shortly:
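Triplicate microtiter wells held 100 and 200 μl LB, inoculated at OD600 0.06 and grown 24 h at 37°C without shaking. Liquid was replaced with LB containing penicillin G at 0–250 μg/ml, and growth was read by plate reader 24 h later. The biofilm contribution came from an equation correlating the two volumes' OD. MICadh is the concentration giving 50% growth reduction versus unexposed control.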

The test system of assay [11] is Escherichia coli. The assay is described as follows: Antimicrobial activity against wild type Escherichia coli K-12 24 hrs biolflim at 350 ug/ml after 1 hr by microtiter plate count method. The class given is functional, organism-based. Put shortly:
as §2

Assay [12] has as its system Escherichia coli. The assay is described as follows: Antimicrobial activity against tetracycline-resistant Escherichia coli U1 rapA mutant grown as planktonic cells after 24 hrs by spectrophotometric method. As to conditions: U1, 24 h. The class given is functional. Put shortly: as §6
Assay [13] deals with Escherichia coli. The experiment in a line: Antimicrobial activity against tetracycline-resistant Escherichia coli U1 rapA mutant grown as biofilms after 24 hrs by spectrophotometric method. The class given is functional. Conditions: U1, 24 h. Put shortly:
as §6

The subject of assay [14] is Escherichia coli. The experiment in a line: Antimicrobial activity against tetracycline-resistant Escherichia coli U1 rapA mutant flow cell-generated 24 hrs biofilms using BacLight staining by CSLM. Type of assay: functional, organism-based. Put shortly:
as §5

For assay [15], the system named is Escherichia coli. The assay is described as follows: Antimicrobial activity against kanamycin-resistant Escherichia coli K-12 M2 W3110 deltayhcQ mutant 24 hrs biolflim at 350 ug/ml after 1 hr using BacLight staining. Type of assay: functional. Put shortly: as §5
Assay [16] concerns Escherichia coli. The experiment in a line: Antimicrobial activity against Escherichia coli AMG1 isolate 24 hrs flow cell-generated biofilms using BacLight staining by CSLM. The class given is functional, organism-based. Put shortly: as §3
The test system of assay [17] is Escherichia coli. The experiment in a line: Antimicrobial activity against Escherichia coli isolate AMG1 24 hrs biofilms at 0.03 ug/ml to 0.12 ug/ml after 24 hrs by microtiter plate count method. The class given is functional, organism-based. Put shortly: as §1

In brackets after ≈: the same amount, converted by molar mass. Activity calls are given as the source filed them.

Consider GENTAMICIN, for which the Activity in [1] amounted to 40%.
`O=C(N[C@H](CO)[C@H](O)c1ccc([N+](=O)[O-])cc1)C(Cl)Cl` [CHLORAMPHENICOL]: the Activity in [1] is listed as 40%.
Consider `CC1(C)S[C@@H]2[C@H](NC(=O)Cc3ccccc3)C(=O)N2[C@H]1C(=O)O` [PENICILLIN G], for which the Activity in [2] turned out to be 35%; in assay [3] it was 22%; in assay [4], 55%; in [6] it was 30%; in assay [7], 71%; in assay [8], 71%. In addition, the Activity in [15] turned out to be 31%. Besides, the result in assay [5], in assay [11] and in [14] was Active. For the same compound, the MIC in [9] is 50 mg/L (≈ 150 µM); in assay [10] it was 250 mg/L (≈ 748 µM); in [12] it was 50 mg/L (≈ 150 µM); in [13], 125 mg/L (≈ 374 µM). Further, the outcome in [16] was inactive.
Consider `CCn1cc(C(=O)O)c(=O)c2cc(F)c(N3CCNCC3)cc21`, for which the outcome in [17] was Active.

For the origin of these results see ChEMBL document CHEMBL1137020, “Role of the rapA gene in controlling antibiotic resistance of Escherichia coli biofilms” (2007).
